The values that follow come from ChEMBL document CHEMBL1157723, “Synthesis and anti-viral activity of azolo-adamantanes against influenza A virus” (Bioorg Med Chem, 2010).

Series [1] relates to Influenza A virus. The experiment in a line: Antiviral activity against Influenza A virus (A/Puerto Rico/8/34(H1N1)) infected in MDCK cells assessed as virus yield after 48 hrs end-point dilution method. Conditions: A/Puerto Rico/8/1934(H1N1). It is filed as functional, organism-based. The gist of the method: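 MDCK monolayers were exposed to serial twofold compound dilutions in MEM with 2 mM arginine, 2 mM glutamine and 2 µg/mL trypsin for 1 h at 37 °C, then infected and cultured 48 h at 36 °C. Supernatant was tested by hemagglutination with 1% chicken erythrocytes (1 h, room temperature) and titre by end-point dilution. ED50 is the concentration decreasing virus production […].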

Series [2] can be described thus: Selectivity index, ratio of CTD50 for MDCK cells to EC50 for Influenza A virus (A/Puerto Rico/8/34(H1N1)). The series is classed as toxicity, cell-based. Conditions: dog, read-out: Selectivity Index. The procedure, abridged:
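Ratio of CTD50 (MDCK, MTT after 48 h) to ED50 (PR8 yield in MDCK by hemagglutination end-point titration after 48 h at 36 °C), both from twofold dilution series.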

Series [3] relates to MDCK. The experiment in a line: Cytotoxicity against MDCK cells after 48 hrs by MTT assay. It is filed as cell-based, Canis lupus familiaris. Conditions: dog. The procedure, abridged:
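MDCK cells were grown to monolayer in MEM with 5% fetal calf serum and washed with serum-free MEM. Compounds came from 5 mg/ml DMSO stocks as twofold dilutions of 1000–1 µg/ml in MEM, 48 h at 37 °C. After PBS washes, MTT (0.5 mg/ml) was added for 60 min at 37 °C, the deposit dissolved in DMSO and OD read at 535 nm. CTD50 is the concentration reducing viability 50%.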

In brackets after ≈: the same amount, converted by molar mass.

Consider `Sc1nnnn1-c1ccccc1`, for which the EC50 in series [1] is above 200 µg/mL. For the same compound, in series [2], the selectivity ratio is below 1. The Activity in series [3] amounted to 151 µg/mL.

Take `O=S(=O)([O-])O.c1ccc(-n2n[n+](C34CC5CC(CC(C5)C3)C4)nc2SC23CC4CC(CC(C4)C2)C3)cc1`: the EC50 in series [1] stood at 57 µg/mL. Besides, the selectivity ratio in series [2] was determined as 5. Besides, in series [3], the Activity was determined as 289 µg/mL.

Turning to `Cc1ncn(C23CC4CC(CC(C(C)N)(C4)C2)C3)n1.Cl.Cl` (stereo unspecified), the EC50 in series [1] stood at 62 µg/mL. Besides, the selectivity ratio in series [2] is 15. In series [3], this compound came in with an Activity of 960 µg/mL.

As to `CCn1n[n+](C23CC4CC(CC(C4)C2)C3)nc1[S-]`, in series [1], the concentration for a half-maximal effect (EC50) came to 3 µg/mL (≈ 11.3 µM). For the same compound, the selectivity ratio in series [2] was 41. For the same compound, the Activity in series [3] is 125 µg/mL.

With `O=c1[nH]nnn1-c1ccccc1`, the half-maximal effective concentration (EC50) in series [1] was 294 µg/mL (≈ 1810 µM). Further, in series [2], the selectivity ratio is 3. The compound also displayed an Activity in series [3] above 1000 µg/mL.

For `Cc1nnn(C23CC4CC(CC(C4)C2)C3)n1`, the EC50 in series [1] came out at 77 µg/mL (≈ 353 µM). In addition, the selectivity ratio in series [2] was 7. This compound also registered an Activity in series [3] of 569 µg/mL.

Consider `CC(N)C12CC3CC(C1)CC(n1cnc(Cl)n1)(C3)C2.Cl` (stereo unspecified), for which, in series [1], the EC50 was 15 µg/mL. In addition, in series [2], the selectivity ratio was determined as 9. In series [3], this compound displayed an Activity of 140 µg/mL.

For `CC(N)C12CC3CC(C1)CC(n1ncnn1)(C3)C2.Cl` (stereo unspecified), in series [1], the EC50 was determined as 23 µg/mL. In addition, the selectivity ratio in series [2] was 18. In series [3], this compound yielded an Activity of 423 µg/mL.

Turning to `O=C(O)c1nn(C23CC4CC(CC(C4)C2)C3)cc1Br`, the concentration for a half-maximal effect (EC50) in series [1] amounted to 300 µg/mL (≈ 922 µM). The selectivity ratio in series [2] is 1. Moreover, the Activity in series [3] worked out at 443 µg/mL.

Take `CC(N)C12CC3CC(C1)CC(n1cnc([N+](=O)[O-])n1)(C3)C2.Cl` (stereo unspecified): in series [1], the EC50 was determined as 120 µg/mL. The selectivity ratio in series [2] was determined as 1. In series [3], this compound had an Activity of 131 µg/mL.

For the compound `Cc1nnn(C23CC4CC(CC(N)(C4)C2)C3)n1.Cl`, the EC50 in series [1] was determined as 13 µg/mL. Besides, in series [2], the selectivity ratio was found to be 16. For the same compound, the Activity in series [3] was 213 µg/mL.

`CCc1nnn(C23CC4CC(CC(N)(C4)C2)C3)n1.Cl`: the 50% effective concentration (EC50) in series [1] stood at 25 µg/mL. In series [2], the selectivity ratio amounted to 10. Further, in series [3], the Activity is 262 µg/mL.

Consider `CCOC(=O)Cc1nnn(C23CC4CC(CC(N)(C4)C2)C3)n1.Cl`, for which the EC50 in series [1] stood at 18 µg/mL. Moreover, in series [2], the selectivity ratio was found to be 7. In series [3], this compound had an Activity of 127 µg/mL.

As for `NC1N=NC(Cc2nnn(C34CC5CC(CC(C5)C3)C4)n2)=N1` (stereo unspecified), the concentration for a half-maximal effect (EC50) in series [1] was determined as 0.09 µg/mL (≈ 0.3 µM). Besides, the selectivity ratio in series [2] turned out to be 2. The compound further displayed an Activity in series [3] of 0.18 µg/mL.

In the case of `Cl.NC12CC3CC(C1)CC(n1cncn1)(C3)C2`, in series [1], the half-maximal effective concentration (EC50) came out at 123 µg/mL. For the same compound, the selectivity ratio in series [2] was 12. Besides, in series [3], the Activity is 1489 µg/mL.

`Cl.NC12CC3CC(C1)CC(n1cnc(Br)n1)(C3)C2`: the half-maximal effective concentration (EC50) in series [1] amounted to 111 µg/mL. For the same compound, the selectivity ratio in series [2] was determined as 6. The Activity in series [3] worked out at 620 µg/mL.

In the case of `O=C(O)Cc1nnn(C23CC4CC(CC(C4)C2)C3)n1`, in series [1], the EC50 was determined as 71 µg/mL (≈ 271 µM). Further, in series [2], the selectivity ratio is above 7. For the same compound, the Activity in series [3] is above 500 µg/mL.

For `CCCCOC(=O)Cc1nnn(C23CC4CC(CC(C4)C2)C3)n1`, in series [1], the EC50 is above 1 µg/mL. Also, in series [2], the selectivity ratio was below 1. This compound gave an Activity in series [3] below 1 µg/mL.

With `c1nnn(C23CC4CC(CC(C4)C2)C3)n1`, in series [1], the concentration giving a half-maximal response (EC50) turned out to be 56 µg/mL (≈ 274 µM). Also, in series [2], the selectivity ratio was found to be 5. The same compound registered an Activity in series [3] of 253 µg/mL.

Consider `Cc1nn(C23CC4CC(CC(C4)C2)C3)c(C)c1N`, for which, in series [1], the EC50 amounted to 100 µg/mL (≈ 408 µM). Also, in series [2], the selectivity ratio turned out to be 6. The same compound showed an Activity in series [3] of 600 µg/mL.

With `[S-]c1n[n+](C23CC4CC(CC(C4)C2)C3)nn1-c1ccccc1`, in series [1], the half-maximal effective concentration (EC50) was determined as 130 µg/mL (≈ 416 µM). For the same compound, the selectivity ratio in series [2] worked out at 2. In series [3], this compound yielded an Activity of 300 µg/mL.

On to `Cc1nnn(C23CC4CC(CC(C(C)N)(C4)C2)C3)n1.Cl` (stereo unspecified), for which, in series [1], the EC50 worked out at 8 µg/mL. Further, the selectivity ratio in series [2] was 30. In series [3], this compound showed an Activity of 242 µg/mL.

Consider `S=c1[nH]nnn1C12CC3CC(CC(C3)C1)C2`, for which the EC50 in series [1] is 15 µg/mL (≈ 63.5 µM). Besides, in series [2], the selectivity ratio stood at 11. This compound also gave an Activity in series [3] of 167 µg/mL.

For `OC12CC3CC(C1)CC(n1nn[nH]c1=S)(C3)C2`, in series [1], the concentration giving a half-maximal response (EC50) was found to be 8 µg/mL (≈ 31.7 µM). Moreover, in series [2], the selectivity ratio stood at 18. The Activity in series [3] is 146 µg/mL.

`c1nnnn1C12CC3CC(CC(C3)C1)C2`: in series [1], the EC50 is 11 µg/mL (≈ 53.8 µM). The selectivity ratio in series [2] was 25. Further, the Activity in series [3] was found to be 281 µg/mL.

For `Cl.NC12CC3CC(C1)CC(n1ncnn1)(C3)C2`, in series [1], the 50% effective concentration (EC50) was 22 µg/mL. Also, the selectivity ratio in series [2] turned out to be 25. This compound yielded an Activity in series [3] of 552 µg/mL.

For the compound `Clc1ncn(C23CC4CC(CC(C4)C2)C3)n1`, in series [1], the EC50 is 59 µg/mL (≈ 248 µM). Further, the selectivity ratio in series [2] was 10. In addition, the Activity in series [3] was 583 µg/mL.

As for `OC12CC3CC(C1)CC(N=C=S)(C3)C2`, the EC50 in series [1] turned out to be 150 µg/mL (≈ 717 µM). Also, the selectivity ratio in series [2] was above 3. Moreover, in series [3], the Activity was above 500 µg/mL.

Take `CCc1nnn(C23CC4CC(CC(C(C)N)(C4)C2)C3)n1.Cl` (stereo unspecified): in series [1], the EC50 is 6 µg/mL. In series [2], the selectivity ratio amounted to 50. In series [3], this compound gave an Activity of 299 µg/mL.

For the compound `c1ncn(C23CC4CC(CC(C4)C2)C3)n1`, the half-maximal effective concentration (EC50) in series [1] is 77 µg/mL (≈ 379 µM). Further, the selectivity ratio in series [2] came out at 5. This compound displayed an Activity in series [3] of 358 µg/mL.

Take `CCOC(=O)Cc1nnn(C23CC4CC(CC(C4)C2)C3)n1`: in series [1], the EC50 came out at 232 µg/mL (≈ 799 µM). Further, in series [2], the selectivity ratio came to 4. The same compound showed an Activity in series [3] above 1000 µg/mL.

For the compound `CC(N)C12CC3CC(CC(C3)C1)C2` (stereo unspecified) [RIMANTADINE], the 50% effective concentration (EC50) in series [1] was 5 µg/mL (≈ 27.9 µM). Moreover, in series [2], the selectivity ratio amounted to 12. In addition, in series [3], the Activity amounted to 60 µg/mL.
